From ChEMBL document CHEMBL1131599, “Synthesis of C3 heteroatom-substituted azetidinones that display potent cholesterol absorption inhibitory activity” (1998) come the findings set out here.

Experiment [1] in a line: Percent reduction of liver cholesterol ester levels after po administration of compound in cholesterol fed hamsters at a dose 10 mg/kg/day. As to conditions: Cricetulus griseus. The format is functional. An outline of the steps:
(§1)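 Cholesterol-fed hamsters were dosed orally for 7 days, with doses in mg/kg/day. The value is % inhibition at the stated dose, or an ED50 in mg/kg/day, with n = 4 animals per compound.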

The nature of experiment [2]: Ability to inhibit liver cholesterol ester was determined in cholesterol fed hamsters. The format is functional, Cricetulus griseus. An outline of the steps: as §1
Experiment [3] is described as follows: Percent reduction of liver cholesterol ester levels after po administration of compound in cholesterol fed hamsters at a dose 1 mg/kg/day. In kind it is functional, Cricetulus griseus. To be noted: for inhibition in vivo at 1 mg/kg/day: Cricetulus griseus, Liver, po. The method in brief: as §1
Experiment [4] is described as follows: Percent reduction of liver cholesterol ester levels after po administration of compound in cholesterol fed hamsters at a dose 3 mg/kg/day. To be noted: Cricetulus griseus. The format is functional. The method in brief: as §1
Experiment [5] in a line: Percent reduction of liver cholesterol ester levels after po administration of compound in cholesterol fed hamsters at a dose 25 mg/kg/day. In kind it is functional. As to conditions: Cricetulus griseus. The method in brief: (§2)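 Cholesterol-fed hamsters received the compound orally once daily for 7 days, with dose expressed as mg/kg/day. Four animals per compound. Values are reported as % inhibition at the given dose, or as an ED50 in mg/kg/day.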

Experiment [6] is described as follows: Percent reduction of Liver cholesterol ester levels after peroral administration in cholesterol fed hamsters. The format is functional, Cricetulus griseus. The method in brief:
as §1

Experiment [7] can be described thus: Percent reduction of Liver cholesterol ester levels after peroral administration in cholesterol fed hamsters at a dose 10 mg/kg/day. In kind it is functional. As to conditions: Cricetulus griseus, route oral. An outline of the steps:
as §1

Experiment [8] in a line: Percent reduction of liver cholesterol ester levels after po administration of compound in cholesterol fed hamsters. The format is functional, Cricetulus griseus. The method in brief: as §2

For `COc1ccc([C@H]2C(SCCc3ccccc3)C(=O)N2c2ccccc2)cc1` (stereo partly specified), the inhibition in vivo at 10 mg/kg/day in experiment [1] is -31%.
For `COc1ccc([C@@H]2[C@H]([S+]([O-])CCc3ccccc3)C(=O)N2c2ccccc2)cc1` (stereo partly specified), in experiment [2], it took a dose of 0.58 mg/kg/day to reach the 50% effect level (ED50). In addition, in experiment [3], the inhibition in vivo at 1 mg/kg/day came to 58%. The inhibition in vivo at 3 mg/kg/day in experiment [4] was found to be 78%.
Consider `COc1ccc([C@@H]2[C@@H](P(=O)(O)CCc3ccccc3)C(=O)N2c2ccccc2)cc1`, for which the inhibition in vivo at 25 mg/kg/day in experiment [5] was 0%.
As to `COc1ccc([C@@H]2[C@H](SCCc3ccccc3)C(=O)N2c2ccccc2)cc1`, in experiment [1], the inhibition in vivo at 10 mg/kg/day was 31%.
Turning to `COc1ccc([C@@H]2C(SCCc3ccccc3)C(=O)N2c2ccccc2)cc1` (stereo partly specified), the inhibition in vivo at 25 mg/kg/day in experiment [5] turned out to be 97%.
Regarding `COc1ccc([C@@H]2[C@H](C(O)CCc3ccccc3)C(=O)N2c2ccccc2)cc1` (stereo partly specified), it took a dose of 0.4 mg/kg/day to reach the 50% effect level in experiment [6] (ED50).
For the molecule `COc1ccc([C@@H]2[C@@H](CCP(=O)(OC)c3ccccc3)C(=O)N2c2ccccc2)cc1` (stereo partly specified), in experiment [5], the inhibition in vivo at 25 mg/kg/day was 0%.
On to `COc1ccc([C@@H]2[C@@H](CCP(=O)(O)c3ccccc3)C(=O)N2c2ccccc2)cc1`, for which the inhibition in vivo at 25 mg/kg/day in experiment [5] was found to be 0%.
Turning to `COc1ccc([C@@H]2[C@@H](CCC(O)c3ccccc3)C(=O)N2c2ccccc2)cc1` (stereo partly specified), the ED50 in experiment [6] was found to be 0.9 mg/kg/day.
In the case of `COc1ccc([C@@H]2[C@@H](CCS(=O)(=O)c3ccccc3)C(=O)N2c2ccccc2)cc1`, in experiment [1], the inhibition in vivo at 10 mg/kg/day worked out at 23%.
Consider `COc1ccc([C@@H]2[C@@H](CCSc3ccccc3)C(=O)N2c2ccccc2)cc1`, for which, in experiment [7], the inhibition in vivo at 10 mg/kg/day stood at 0%.
As for `O=C1[C@H]([S+]([O-])CCc2ccccc2)[C@@H](c2ccc(O)cc2)N1c1ccc(F)cc1` (stereo partly specified), in experiment [3], the inhibition in vivo at 1 mg/kg/day is 82%. Also, the inhibition in vivo at 10 mg/kg/day in experiment [1] came out at 56%.
Take `COc1ccc([C@@H]2[C@@H](CC[S+]([O-])c3ccccc3)C(=O)N2c2ccccc2)cc1` (stereo partly specified): in experiment [1], the inhibition in vivo at 10 mg/kg/day amounted to 21%.
As for `O=C1[C@H](SCCc2ccccc2)[C@@H](c2ccc(O)cc2)N1c1ccc(F)cc1`, the inhibition in vivo at 1 mg/kg/day in experiment [3] was 83%.
The molecule `COc1ccc([C@@H]2C([S+]([O-])CCc3ccccc3)C(=O)N2c2ccccc2)cc1` (stereo partly specified) showed an ED50 in experiment [2] of 0.59 mg/kg/day. Further, the inhibition in vivo at 25 mg/kg/day in experiment [5] came to 97%.
In turn, `COc1ccc([C@@H]2[C@@H](P(=O)(CCc3ccccc3)OC)C(=O)N2c2ccccc2)cc1` (stereo partly specified) registered an Inhibition in experiment [8] of 0%.
Turning to `O=C1[C@@H](SCCc2ccccc2)[C@@H](c2ccc(O)cc2)N1c1ccc(F)cc1`, in experiment [3], the inhibition in vivo at 1 mg/kg/day came out at 0%.
For `COc1ccc([C@@H]2C(S(=O)(=O)CCc3ccccc3)C(=O)N2c2ccccc2)cc1` (stereo partly specified), the inhibition in vivo at 25 mg/kg/day in experiment [5] was 54%.
As for `COc1ccc([C@@H]2[C@@H](SCCc3ccccc3)C(=O)N2c2ccccc2)cc1`, it took a dose of 0.13 mg/kg/day to reach the 50% effect level in experiment [2] (ED50). Moreover, in experiment [3], the inhibition in vivo at 1 mg/kg/day was 89%.
`COc1ccc([C@@H]2[C@@H]([S+]([O-])CCc3ccccc3)C(=O)N2c2ccccc2)cc1` (stereo in doubt; 26): it took a dose of 0.9 mg/kg/day to reach the 50% effect level in experiment [2] (ED50). The Inhibition in experiment [3] amounted to 58%.
In the same order, the values of `COc1ccc([C@@H]2[C@@H]([S+]([O-])CCc3ccccc3)C(=O)N2c2ccccc2)cc1` (stereo in doubt; 27) are 0.21 mg/kg/day and 82%.
`O=C1[C@@H]([S+]([O-])CCc2ccccc2)[C@@H](c2ccc(O)cc2)N1c1ccc(F)cc1` (stereo in doubt; 37): the inhibition in vivo at 1 mg/kg/day in experiment [3] worked out at 40%.
Take `O=C1[C@@H]([S+]([O-])CCc2ccccc2)[C@@H](c2ccc(O)cc2)N1c1ccc(F)cc1` (stereo in doubt; 38): the Inhibition in experiment [3] amounted to 42%.
`COc1ccc([C@@H]2[C@@H](CCCc3ccccc3)C(=O)N2c2ccc(OC)cc2)cc1` [SCH-48461] came in with an ED50 in experiment [6] of 2.2 mg/kg/day.
